Test results from ChEMBL document CHEMBL1136706, “Synthesis and evaluation of a novel series of farnesyl protein transferase inhibitors as non-peptidic CAAX tetrapeptide analogues” (Bioorg Med Chem Lett, 2003).

How the values were obtained:
DLD-1 = experiment: Concentration required to inhibit 50% of farnesylation of H-Ras in DLD-1 cells; format: functional, cell-based; settings: Homo sapiens
[1] = biological target: Protein farnesyltransferase (Bos taurus, UniProt P29702+P49355); experiment: Inhibit of purified bovine Farnesyl protein transferase.; format: protein-complex assay
Method in brief: (§1)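 Isolated-enzyme inhibition assays (FPTase, and GGPTase I for the GGPTase lines) were run by a previously published method, with n=2 determinations per compound. The read-out is the IC50 in nM.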

[2] = Concentration required to inhibit 50% of GGPTase enzyme activity; method in brief: as §1

Compound | IC50 (DLD-1) [nM] | IC50 [1] [nM] | IC50 [2] [nM]
N#Cc1ccc(Cn2cncc2CN(c2ccc(N3CCN(C(=O)c4ccc(Cl)s4)CC3)cc2)S(=O)(=O)c2ccccc2)cc1 | 200 | – | –
N#Cc1ccc(Cn2cncc2CN(Cc2cccc(F)c2)c2ccc(N3CCN(C(=O)c4ccc(Cl)s4)CC3)cc2)cc1 | – | 20 | –
O=C(c1ccc(Cl)s1)N1CCN(c2ccc(N(Cc3cnc[nH]3)S(=O)(=O)c3ccccc3)cc2)CC1 | – | 600 | –
O=S(=O)(c1ccccc1)N(Cc1c[nH]cn1)c1ccc(N2CCN(C(=S)Nc3ccccc3)CC2)cc1 | – | 600 | > 1000
O=C(NC1CCCCC1)N1CCN(c2ccc(N(Cc3cnc[nH]3)S(=O)(=O)c3ccccc3)cc2)CC1 | – | 1000 | –
O=S(=O)(c1ccccc1)N(Cc1c[nH]cn1)c1ccc(N2CCN(C(=S)NCCc3ccccc3)CC2)cc1 | – | 100 | > 1000
CC(C)C/N=C(\S)N1CCN(c2ccc(N(Cc3c[nH]cn3)S(=O)(=O)c3ccccc3)cc2)CC1 | 800 | – | > 1000
O=C(NCc1ccccc1)N1CCN(c2ccc(N(Cc3cnc[nH]3)S(=O)(=O)c3ccccc3)cc2)CC1 | – | 600 | –
O=S(=O)(c1ccccc1)N(Cc1c[nH]cn1)c1ccc(N2CCN(C(=S)NCc3ccccc3)CC2)cc1 | – | 60 | > 1000
O=S(=O)(c1ccccc1)N(Cc1c[nH]cn1)c1ccc(N2CCN(C(=S)NCC3CCCCC3)CC2)cc1 | – | 30 | > 1000
N#Cc1ccc(Cn2cncc2CNc2ccc(N3CCN(C(=O)c4ccc(Cl)s4)CC3)cc2)cc1 | – | 70 | –
O=S(=O)(c1ccccc1)N(Cc1c[nH]cn1)c1ccc(N2CCN(C(=S)NC3CCCCC3)CC2)cc1 | 1000 | 20 | > 1000
N#Cc1ccc(Cn2cncc2CN(Cc2ccc(F)cc2)c2ccc(N3CCN(C(=O)c4ccc(Cl)s4)CC3)cc2)cc1 | – | 70 | –
O=C(Nc1ccccc1)N1CCN(c2ccc(N(Cc3cnc[nH]3)S(=O)(=O)c3ccccc3)cc2)CC1 | – | 1000 | –

Next, values leading:

IC50 (DLD-1) [nM] | IC50 [1] [nM] | IC50 [2] [nM] | Compound
7 | 2 | 700 | COc1cccc(C(=O)N(Cc2cncn2Cc2ccc(C#N)cc2)c2ccc(N3CCN(C(=O)c4ccc(Cl)s4)CC3)cc2)c1
3 | – | > 1000 | N#Cc1ccc(Cn2cncc2CN(C(=O)c2ccccc2)c2ccc(N3CCN(C(=O)c4ccc(Cl)s4)CC3)cc2)cc1
> 10000 | 2 | – | COc1ccccc1C(=O)N(Cc1cncn1Cc1ccc(C#N)cc1)c1ccc(N2CCN(C(=O)c3ccc(Cl)s3)CC2)cc1
20 | – | – | N#Cc1ccc(Cn2cncc2CN(C(=O)c2ccccc2F)c2ccc(N3CCN(C(=O)c4ccc(Cl)s4)CC3)cc2)cc1
80 | 2 | – | COc1ccc(C(=O)N(Cc2cncn2Cc2ccc(C#N)cc2)c2ccc(N3CCN(C(=O)c4ccc(Cl)s4)CC3)cc2)cc1
2 | 2 | > 1000 | N#Cc1ccc(Cn2cncc2CN(C(=O)c2cccc(Cl)c2)c2ccc(N3CCN(C(=O)c4ccc(Cl)s4)CC3)cc2)cc1
6 | – | > 1000 | N#Cc1ccc(Cn2cncc2CN(C(=O)c2cccc(F)c2)c2ccc(N3CCN(C(=O)c4ccc(Cl)s4)CC3)cc2)cc1
